This note sets out measurements from ChEMBL document CHEMBL1141362, “Synthesis and solid-phase purification of anthranilic sulfonamides as CCK-2 ligands” (Bioorg Med Chem Lett, 2007).

As usually defined, the Ki is a measure of affinity in units of concentration, obtained from inhibition or displacement.

A short description of data set [1]: Metabolic stability in human liver microsomes after 30 mins. It is filed as ADME, Microsome. Conditions: read-out: Stability. Summed up: (§1)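 Compound incubated with human or rat liver microsomes to assess stability toward CYP450 oxidation. The read-out is percent of parent compound remaining after 30 min.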
In general terms: Liver microsomes are a subcellular fraction often used to study metabolism.

Data set [2] is described as follows: Metabolic stability in rat liver microsomes after 30 mins. Conditions: read-out: Stability. The format is ADME, Microsome. Summed up: as §1
The target of data set [3] is T1, Gastrin/cholecystokinin type B receptor (Homo sapiens, UniProt P32239).
T1 sequence (P32239 whole entry): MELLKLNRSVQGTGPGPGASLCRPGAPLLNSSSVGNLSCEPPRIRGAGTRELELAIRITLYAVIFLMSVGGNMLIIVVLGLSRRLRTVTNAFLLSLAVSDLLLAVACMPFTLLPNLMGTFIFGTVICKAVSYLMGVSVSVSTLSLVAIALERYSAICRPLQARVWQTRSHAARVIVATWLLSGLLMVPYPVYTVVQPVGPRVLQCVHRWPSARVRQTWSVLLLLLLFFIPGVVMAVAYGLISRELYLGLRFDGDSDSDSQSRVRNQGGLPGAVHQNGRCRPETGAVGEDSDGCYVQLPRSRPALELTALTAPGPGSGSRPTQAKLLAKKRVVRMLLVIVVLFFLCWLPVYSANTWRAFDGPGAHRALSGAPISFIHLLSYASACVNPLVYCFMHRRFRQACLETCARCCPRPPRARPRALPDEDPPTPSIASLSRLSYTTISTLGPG
Briefly: Displacement of [125I]CCK-8S from CCK2 receptor. Summed up:
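Apparent antagonist equilibrium dissociation constant, reported as its negative logarithm, derived by the Cheng–Prusoff method from the concentration displacing 50% of 125I-CCK-8S (pIC50). Values are ±0.3 log units unless stated otherwise.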

For data set [4], the target named is T2, Cholecystokinin receptor type A (Homo sapiens, UniProt P32238).
T2 sequence (P32238 whole entry): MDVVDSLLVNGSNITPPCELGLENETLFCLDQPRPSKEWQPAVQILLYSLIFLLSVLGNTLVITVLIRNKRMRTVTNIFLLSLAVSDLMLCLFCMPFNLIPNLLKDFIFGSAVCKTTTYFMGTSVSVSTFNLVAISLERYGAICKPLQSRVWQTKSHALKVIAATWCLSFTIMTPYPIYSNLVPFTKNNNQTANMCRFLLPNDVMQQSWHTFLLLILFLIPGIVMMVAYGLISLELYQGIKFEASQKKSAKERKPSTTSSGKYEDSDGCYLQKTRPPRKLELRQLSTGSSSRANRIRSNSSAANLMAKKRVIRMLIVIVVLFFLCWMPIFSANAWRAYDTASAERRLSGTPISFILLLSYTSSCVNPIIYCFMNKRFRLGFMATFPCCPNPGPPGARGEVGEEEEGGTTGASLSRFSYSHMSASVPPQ
Briefly: Binding affinity to CCK1 receptor.

Turning to `Cc1nnc(-c2cccc(S(=O)(=O)Nc3cc(Br)ccc3C(=O)N3CCCCC3)c2)o1`, the remaining at 0.5 h in data set [1] is 0%; in data set [2], 66%. The same compound showed a Ki in data set [3] of 7.94 µM.
The corresponding values for `O=C(c1ccc(Br)cc1NS(=O)(=O)c1ccc(C(F)(F)F)cc1Cl)N1CCCCC1` are 44%, 49% and 0.631 µM.
The matching figures for `O=C(c1ccc(Br)cc1NS(=O)(=O)c1ccc(-c2cc(C(F)(F)F)on2)s1)N1CCCCC1`: 89%, 87% and 5.01 µM.
The matching figures for `COC(=O)c1c(C)oc(C)c1S(=O)(=O)Nc1cc(Br)ccc1C(=O)N1CCCCC1`: 0%, 11% and 0.501 µM.
Consider `N#Cc1cccc(S(=O)(=O)Nc2cc(Br)ccc2C(=O)N2CCCCC2)c1`, for which the figures for the remaining at 0.5 h in data set [1] and in data set [2] were 7% and 100%, respectively. Moreover, the Ki in data set [3] is 5.01 µM.
The corresponding values for `O=C(c1ccc(Br)cc1NS(=O)(=O)c1ccc2nsnc2c1)N1CCCCC1` are 13%, 23% and 5.01 µM.
Regarding `CSc1nccc(-c2ccc(S(=O)(=O)Nc3cc(Br)ccc3C(=O)N3CCCCC3)s2)n1`, the remaining at 0.5 h in data set [1] worked out at 63%; in data set [2], 39%. Besides, in data set [3], the Ki was 3.16 µM.
For the compound `O=C(NCc1ccc(S(=O)(=O)Nc2cc(Br)ccc2C(=O)N2CCCCC2)s1)c1ccccc1`, the remaining at 0.5 h in data set [1] and in data set [2] was 0% in each case. In data set [3], this compound gave a Ki of 6.31 µM.
In the case of `O=C(c1ccc(Br)cc1NS(=O)(=O)c1sc(Cl)cc1Br)N1CCCCC1`, the remaining at 0.5 h in data set [1] was 2%; in data set [2], 68%. Also, the affinity in data set [3], expressed as Ki, was 0.794 µM.
The corresponding values for `O=C(c1ccc(Br)cc1NS(=O)(=O)c1csc2ccccc12)N1CCCCC1` are 23%, 19% and 3.16 µM.
The matching figures for `COC(=O)c1cc(S(=O)(=O)Nc2cc(Br)ccc2C(=O)N2CCCCC2)oc1C`: 10%, 100% and 5.01 µM.
The corresponding values for `O=C(c1ccc(Br)cc1NS(=O)(=O)c1ccc2c(c1)OCCCO2)N1CCCCC1` are 41%, 9% and 2.51 µM.
As to `Cc1ccc(S(=O)(=O)Nc2cc(Br)ccc2C(=O)N2CCCCC2)cc1[N+](=O)[O-]`, the remaining at 0.5 h in data set [1] is 3%; in data set [2], 25%. Moreover, the affinity in data set [3] corresponds to a Ki of 2 µM.
The matching figures for `Cc1c(S(=O)(=O)Nc2cc(Br)ccc2C(=O)N2CCCCC2)cnn1-c1ccccc1`: 85%, 30% and 7.94 µM.
The matching figures for `Cc1nc(-c2ccc(S(=O)(=O)Nc3cc(Br)ccc3C(=O)N3CCCCC3)s2)cs1`: 5%, 47% and 3.98 µM.
Take `O=C(c1ccc(Br)cc1NS(=O)(=O)c1c(Cl)nc2sccn12)N1CCCCC1`: the values for the remaining at 0.5 h in data set [1] and in data set [2] were 7% and 100%, respectively. The compound further gave a Ki in data set [3] of 1.58 µM.
`O=C(c1cc(Cl)ccc1NS(=O)(=O)c1cccc2nsnc12)N1CCCCC1` gave a Ki in data set [4] of over 10 µM.
Consider `COC(=O)c1csc(S(=O)(=O)Nc2cc(Br)ccc2C(=O)N2CCCCC2)c1OC`, for which the remaining at 0.5 h in data set [1] and in data set [2] was 0% each time. The same compound gave a Ki in data set [3] of 5.01 µM.
Regarding `O=C(c1ccc(Br)cc1NS(=O)(=O)c1cccc2nsnc12)N1CCCCC1`, the figures for the remaining at 0.5 h in data set [1] and in data set [2] were 0% and 29%, respectively.
`COC(=O)c1sc(C(F)(F)F)c(-c2ccccc2)c1S(=O)(=O)Nc1cc(Br)ccc1C(=O)N1CCCCC1`: the remaining at 0.5 h in data set [1] and in data set [2] was 0% in each case. Besides, the Ki in data set [3] was 7.94 µM.
Turning to `O=C(c1ccc(Br)cc1NS(=O)(=O)c1c(F)cccc1F)N1CCCCC1`, the remaining at 0.5 h in data set [1] was 77%; in data set [2], 78%. Moreover, the Ki in data set [3] is 0.501 µM.
With `COC(=O)c1sccc1S(=O)(=O)Nc1cc(Br)ccc1C(=O)N1CCCCC1`, the remaining at 0.5 h in data set [1] came out at 3%; in data set [2], 37%. This compound also had a Ki in data set [3] of 1.58 µM.
